Shown are actives, neighbours in structure and some others; about 4.3% of the full set was active somewhere.
FLuc inh counter: counter-screen for luciferase assay inhibitors: firefly luciferase inhibition | inhibition, % at 10 µM | hit rate 1.5% among 200,000 | ATPLite firefly luciferase biochemical luminescence, 10 min;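 active = inhibition above about 50% when tested at 10 µM, limit read from the data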
Target sequence (P08659 whole entry, looked up): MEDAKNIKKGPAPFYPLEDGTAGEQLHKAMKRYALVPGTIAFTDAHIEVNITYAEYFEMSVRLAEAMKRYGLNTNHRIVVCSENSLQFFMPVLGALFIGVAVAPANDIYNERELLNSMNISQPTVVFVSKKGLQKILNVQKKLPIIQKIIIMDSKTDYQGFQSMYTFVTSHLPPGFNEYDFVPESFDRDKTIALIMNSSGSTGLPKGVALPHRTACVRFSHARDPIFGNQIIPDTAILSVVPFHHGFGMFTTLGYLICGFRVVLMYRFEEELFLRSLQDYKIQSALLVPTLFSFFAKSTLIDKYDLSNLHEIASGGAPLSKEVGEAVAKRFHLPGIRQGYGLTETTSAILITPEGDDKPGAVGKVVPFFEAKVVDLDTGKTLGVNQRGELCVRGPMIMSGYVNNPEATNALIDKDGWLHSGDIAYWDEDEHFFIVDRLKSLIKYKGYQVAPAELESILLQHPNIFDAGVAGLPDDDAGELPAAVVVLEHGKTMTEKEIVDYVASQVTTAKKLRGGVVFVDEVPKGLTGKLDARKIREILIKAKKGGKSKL
STAT1 act: STAT1 signaling activation; hit rate 2.6% among 200,000; NIH 3T3 STAT1-luciferase reporter, IFN-gamma, luminescence; 100% = IFN-gamma alone, no compound; activation (% of control), % at 5.5 µM; AID 932;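 active = activation above the screen-wide mean activation plus 3 SD, cut at about 130% in these data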;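 note: raw ratio to IFN-gamma control signal so 100% means no change and 0% no light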
APP 5'UTR act: activates APP 5'UTR luciferase reporter; SH-SY5Y APP 5'UTR luciferase reporter, luminescence; zero percent = DMSO vehicle wells; activation, % at 2 µM; hit rate 1% among 190,000; AID 1276;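 active = activation above a set limit, based on mean plus 3 SD of controls, cut at about 140% in these data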
FLuc stim CS: affects firefly luciferase, flagging false hits in luciferase stimulation screens; ATPlite luciferase biochemical, luminescence, 10 min; 0 = ATP-free wells, 1 = DMSO control; activation factor at 10 µM; 200,000 tested, under 10 active; AID 1027;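 active = luciferase activation factor, scaled between plate controls, of at least 2 with compound at 10 µM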
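test system = cell-free luciferase reagent | medium = PBS as buffer for the ATP substrate | dosing = test compounds dosed from 2 mM stocks in 100% DMSO | incubation = 10 min at ambient temperature | detection = luminescence measurement of luciferase light output | benchmarks = low control with PBS replacing ATP, high control enzyme plus ATP without compound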
NF-kB neuron act: NF-kB expression increase, human neuronal cells; NF-kB reporter expression; stronger effect = higher value; fold change at 12.5 µM; hit rate 1.6% among 190,000; AID 1239; in the data active = fold change above about 3.3
Numbers without * were called inactive; . = not tested or not shown.

SMILES	FLuc inh counter	STAT1 act	APP 5'UTR act	FLuc stim CS	NF-kB neuron act
CCC(=O)NC1OC(CO)C(O)C(O)C1O (stereo not drawn)	-3.7	87.0	-19.8	1	0.96
Clc1ccc2nc(-c3ccc(Br)s3)cn2c1	78.5*	95.7	229.6*	0.2	3.49*
N/C(=N\OC(=O)C1CCCCC1)c1ccccn1	72.4*	123.7	81.7	0.3	2.17
O=C(Nc1ccc(-c2nnc(-c3ccccc3)o2)cc1)C(F)(F)F	-0.8	113.6	20.6	1	1.89
C#CCSc1nnc(-c2ccc([N+](=O)[O-])cc2)o1	4.3	125.2	3.9	1	2.06
Cc1ccc(Nc2nc(CSc3nnc(-c4ccccc4C)n3C)cs2)cc1	64.2*	104.4	13.9	0.4	1.56
CN(C)c1nc(C=C(C#N)C#N)c(Cl)n1-c1ccc(F)cc1	-9.4	85.5	-3.9	1.1	1.28
O=C(c1ccc(Cl)cc1)c1coc2ccc(O)cc12	18.5	107.2	128.9	0.8	8.77*
CCCCn1c(-c2ccccc2)cnc1SCC(=O)NCCc1ccc(OC)c(OC)c1	-3.1	134.1*	.	1	1.14
CCOC(=O)C1=NN(c2ccccc2)C2=NC(C)=C(C(=O)OC)C(c3ccc(C)cc3)N12 (stereo not drawn)	-6.0	100.8	10.6	1.1	1.15
CCOC(=O)c1oc2ccc(/C=N/O)c(Cl)c2c1C	12.6	132.2*	49.0	0.9	2.15
O=C(N/N=C/c1ccc(OC(F)F)cc1)c1cccc(S(=O)(=O)N2CCOCC2)c1	-1.5	97.2	26.4	1	1.49
CC(=O)NCCN=C(C)c1sc2ccccc2c1O	12.2	114.4	48.4	0.9	1.65
CN(C(=O)COC(=O)c1ccccc1SCC(=O)NC1CCCCCCC1)C1CCS(=O)(=O)C1 (stereo not drawn)	-2.7	97.9	5.5	1	0.94
O=C(CSc1nc2ccccc2s1)N1c2ccccc2Sc2ccc(Cl)cc21	-4.4	90.2	-2.4	1	1.02
Nc1nc(-c2ccc(F)cc2)cs1	1.7	113.1	-2.4	1	1.67
Cc1ccsc1C=C1C(=O)c2ccccc2C1=O	72.8*	105.1	11.5	0.3	0.79
COc1ccc(O)c(/C=N/N=C2/C(=O)Nc3ccccc32)c1	81.1*	108.5	-27.1	0.2	1.12
COc1ccc(-n2ncc3c(NCCCN4CCOCC4)ncnc32)cc1	15.1	135.1*	84.7	0.8	0.74
N/C(=N\OC(=O)c1ccc2ccccc2c1)c1cccc([N+](=O)[O-])c1	38.4	109.6	20.4	0.6	1.21
Cc1cccc(OCC(=O)Nc2ccc3c(c2)OCO3)c1C	7.4	100.4	25.6	0.9	1.22
CCCCCCNC(=O)c1c(N)n(/N=C/c2ccco2)c2nc3ccccc3nc12	.	135.3*	-5.6	.	.
O=C1N=C(N2CCN(c3ccccc3)CC2)S/C1=C\c1ccco1	60.6*	105.4	-1.7	0.4	1.24
Cn1cccc1/C=N/NC(=O)c1sc2ccccc2c1Cl	21.0	130.6*	12.6	0.8	1.4
C/C(=N/NC(=O)CNC(=O)c1ccccn1)c1ccccc1	-4.1	94.5	11.8	1	1.38
SMILES	FLuc inh counter	STAT1 act	APP 5'UTR act	FLuc stim CS	NF-kB neuron act
CCOc1ccc2nc(NC(=O)CSc3nnc(-c4ccncc4)n3CC3CCCO3)sc2c1 (stereo not drawn)	67.6*	.	.	0.3	.
CCSc1ccc(-c2ccc(C)cc2)nn1	87.7*	98.4	187.0*	0.1	6.58*
CCCCCN=Cc1c(C)[nH]n(-c2nc3ccccc3s2)c1=O	52.0*	128.5	55.4	0.5	1.05
CC(=O)N=C(N)Sc1nc2ccccc2[nH]1	24.9	134.5*	63.2	0.8	2.7
COC(=O)CCN(C(=O)c1cccc([N+](=O)[O-])c1)c1ccccn1	-2.4	99.9	-1.0	1	1.07
CCNC(=O)N1C(=O)C2(OCCO2)c2ccccc21	-6.5	105.1	29.2	1.1	1.12
O=c1[nH]c(S)nc2sc3c(c12)CCCC3	4.7	106.5	-6.1	1	0.99
CN(C)c1ccc(/C=C(\C#N)c2ccccn2)cc1	97.1*	52.3	95.0	0	1.61
CCc1ccc(/C(C)=N/NC(=O)c2ccccn2)cc1	10.1	105.8	-12.7	0.9	1.29
Cc1ccc(C(=O)Nc2ccc(C(F)(F)F)n(C)c2=O)cc1	30.4	133.0*	70.7	0.7	0.99
CCOc1ccc(-c2c(=O)n(OCc3ccc([N+](=O)[O-])cc3)c3ccccc3[n+]2[O-])cc1	-1.6	98.2	-0.2	1	0.98
CC1CCCN(c2ccc3nc4ccccc4c(=O)n3n2)C1 (stereo not drawn)	93.8*	51.5	175.1*	0.1	2.13
Cc1nn(Cc2ccccc2)c(Cl)c1C(=O)OCC#N	-2.3	105.8	-9.1	1	1.01
Fc1ccccc1COc1ccc(-c2nnn(Cc3ccccc3F)n2)cc1	-6.7	97.2	-11.0	1.1	1.44
CCn1c(SCC(=O)N/N=C/C(C)=C\c2ccco2)nnc1-c1ccccc1	9.1	98.8	6.5	0.9	0.85
CC(=N/O)/C(C)=N\NC(=O)c1ccccn1	51.2*	101.8	39.9	0.5	2.2
CCCc1sc(N/N=C/c2ccccn2)nc1-c1ccc(F)cc1	-4.2	101.5	117.5	1	1.1
O=C(CNC(=O)c1cccc(OC(F)F)c1)OCC(=O)c1ccccc1	-3.5	101.0	21.9	1	1
N#CCC(=O)Nc1ccc(C(=O)OCC(=O)c2ccc3c(c2)OCCO3)cc1	35.2	115.7	112.0	0.6	4.63*
CC(NC(=O)C1c2ccccc2Oc2ccccc21)C1CCCO1 (stereo not drawn)	-5.5	98.0	-7.4	1.1	0.93
Cc1ccsc1/C=C1/C(=O)NN(c2ccccc2)C1=O	59.3*	79.1	-3.7	0.4	1.24
O=C(c1ccccc1)c1ccccc1C(=O)N1CCCC1	-3.3	91.3	4.5	1	6.37*
CN=c1scc(C)n1/N=C/c1ccc2c(c1)OCO2	57.5*	119.7	208.6*	0.4	8.6*
COc1ccc2oc(=O)c(-c3csc(Nc4ccc(O)cc4)n3)cc2c1	37.8	115.9	-7.5	0.6	3.65*
COC(=O)c1sc(NC(=O)c2ccoc2C)nc1C	3.9	112.3	22.5	1	1.81
O=C(Nc1nccs1)c1cc2c(s1)-c1ccccc1OC2	12.1	146.3*	96.0	0.9	2.33
Cc1nc2ccccc2c(=O)n1NC(=O)C1CC1C (stereo not drawn)	0.7	101.7	12.9	1	1.16
COc1cc2cc(CN(Cc3cccnc3)C(=O)Nc3ccccc3F)c(=O)[nH]c2cc1OC	-4.2	96.0	-8.0	1	0.94
CCOC(=O)/C(=N\Nc1ccccc1Cl)N(C)C1CCCCC1	-4.8	100.6	-6.4	1	1.32
Nc1c(Cl)ncnc1N/N=C/c1ccccn1	36.9	114.5	-92.0	0.6	1.12
